Measured values published in ChEMBL document CHEMBL2311539, “3,6-Diamino-4-(2-halophenyl)-2-benzoylthieno[2,3-b]pyridine-5-carbonitriles are selective inhibitors of Plasmodium falciparum glycogen synthase kinase-3” (J Med Chem, 2013).
pEC50, pIC50: −log10 of the molar value.

Experiments:
[1] = biological target: T1, Inhibitor of nuclear factor kappa-B kinase subunit epsilon (Homo sapiens) (UniProt Q14164); assay: Inhibition of IKK-epsilon (unknown origin) at 10 uM
T1 sequence (whole entry): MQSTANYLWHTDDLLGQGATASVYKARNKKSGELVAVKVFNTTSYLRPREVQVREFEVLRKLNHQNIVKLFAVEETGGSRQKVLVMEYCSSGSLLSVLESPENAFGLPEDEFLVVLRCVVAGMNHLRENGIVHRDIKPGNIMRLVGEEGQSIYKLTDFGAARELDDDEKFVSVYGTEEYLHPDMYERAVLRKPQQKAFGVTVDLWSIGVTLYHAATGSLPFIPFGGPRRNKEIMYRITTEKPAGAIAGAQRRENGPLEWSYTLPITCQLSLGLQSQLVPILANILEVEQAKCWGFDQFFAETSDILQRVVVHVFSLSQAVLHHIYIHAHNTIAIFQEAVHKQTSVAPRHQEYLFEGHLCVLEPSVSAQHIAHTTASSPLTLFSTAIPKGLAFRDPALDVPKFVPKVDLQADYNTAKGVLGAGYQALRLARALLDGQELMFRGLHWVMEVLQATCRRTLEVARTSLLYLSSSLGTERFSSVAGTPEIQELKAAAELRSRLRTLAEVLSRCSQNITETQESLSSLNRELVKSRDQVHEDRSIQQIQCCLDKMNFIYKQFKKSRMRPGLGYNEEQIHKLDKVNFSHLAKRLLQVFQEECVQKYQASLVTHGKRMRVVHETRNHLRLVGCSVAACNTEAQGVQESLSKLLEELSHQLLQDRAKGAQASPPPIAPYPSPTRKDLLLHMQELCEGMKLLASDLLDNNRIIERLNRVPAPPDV
Procedure, shortened: (§1)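 Dundee human kinase selectivity panel (77 kinases); test compound at 1 and 10 μM, percentage kinase inhibition recorded.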

Plasmodium falciparum [2] = assay: Antiplasmodial activity against Plasmodium falciparum at 15 uM after 72 hrs by luciferase reporter gene assay; assay type: functional
Procedure, shortened: (§2)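 NF54:LUC P. falciparum erythrocytic stages (luciferase under hrp2 promoter) at 3% parasitemia, 25% hematocrit; compounds in RPMI-1640 with 1% DMSO, triplicate wells; untreated, DMSO-only and non-luciferase NF54 blank wells. […] Bright-Glo lysis, luminescence read.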

[3] = Inhibition of pig GSK-3 by radiometric protein kinase assay; set-up: species or system Sus scrofa
Procedure, shortened: (§3)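 Native affinity-purified porcine GSK-3 in the radiometric assay: 40 μM GS-1 peptide, 15 μM γ-33P-ATP, pH 7.5 Tris/MgCl2/EGTA/DTT/heparin/BSA buffer, 30 min at 30 °C, P81 filter binding and scintillation counting. IC50 from dose-response curves with triplicate points; top concentration 10 or 100 μM.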

[4] = Inhibition of Plasmodium falciparum recombinant His6-tagged GSK-3 expressed in Escherichia coli using GS-1 peptide as substrate after 30 mins by scintillation counting analysis in presence of gamma-33P-ATP
Procedure, shortened: (§4)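 His6-tagged recombinant GSK-3 expressed in E. coli (TOP10/pBAD-Thio-TOPO for P. falciparum and T. gondii, arabinose-induced; BL21(DE3)-pRARE2/pET15 for C. parvum, IPTG at 15 °C), Ni-NTA purified. Assayed with 40 μM GS-1 phosphopeptide, 15 μM γ-33P-ATP in pH 7.5 Tris buffer with MgCl2, EGTA, DTT, heparin, BSA; 30 min, 30 °C; P81 paper, phosphoric acid washes, scintillation counting. DMSO controls; dose-response IC50, triplicate points.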

[5] = biological target: RAC-alpha serine/threonine-protein kinase (Homo sapiens) (UniProt P31749); assay: Inhibition of PKB alpha (unknown origin) at 10 uM; procedure, shortened: as §1
RAC-alpha serine/threonine-protein kinase (Homo sapiens), sequence (P31749 whole entry): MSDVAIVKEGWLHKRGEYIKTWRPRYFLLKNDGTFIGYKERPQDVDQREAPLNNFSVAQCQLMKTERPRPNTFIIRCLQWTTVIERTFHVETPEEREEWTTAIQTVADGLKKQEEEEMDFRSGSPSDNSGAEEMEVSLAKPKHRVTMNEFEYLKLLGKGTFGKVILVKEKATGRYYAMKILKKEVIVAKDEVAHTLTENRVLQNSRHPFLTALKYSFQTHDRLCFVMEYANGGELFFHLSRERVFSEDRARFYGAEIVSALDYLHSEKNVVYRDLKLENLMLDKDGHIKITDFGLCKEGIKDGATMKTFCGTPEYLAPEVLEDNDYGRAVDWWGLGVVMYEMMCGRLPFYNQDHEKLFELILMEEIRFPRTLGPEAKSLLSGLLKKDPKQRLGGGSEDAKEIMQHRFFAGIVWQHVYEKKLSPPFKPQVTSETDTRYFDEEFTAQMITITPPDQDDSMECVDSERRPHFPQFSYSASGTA

[6] = Inhibition of Plasmodium falciparum recombinant GSK-3 by radiometric protein kinase assay; procedure, shortened: as §4
[7] = biological target: MAP kinase-activated protein kinase 2 (Homo sapiens) (UniProt P49137); assay: Inhibition of MAPKAP-K2 (unknown origin) at 10 uM; procedure, shortened: as §1
MAP kinase-activated protein kinase 2 (Homo sapiens), sequence (P49137 whole entry, looked up): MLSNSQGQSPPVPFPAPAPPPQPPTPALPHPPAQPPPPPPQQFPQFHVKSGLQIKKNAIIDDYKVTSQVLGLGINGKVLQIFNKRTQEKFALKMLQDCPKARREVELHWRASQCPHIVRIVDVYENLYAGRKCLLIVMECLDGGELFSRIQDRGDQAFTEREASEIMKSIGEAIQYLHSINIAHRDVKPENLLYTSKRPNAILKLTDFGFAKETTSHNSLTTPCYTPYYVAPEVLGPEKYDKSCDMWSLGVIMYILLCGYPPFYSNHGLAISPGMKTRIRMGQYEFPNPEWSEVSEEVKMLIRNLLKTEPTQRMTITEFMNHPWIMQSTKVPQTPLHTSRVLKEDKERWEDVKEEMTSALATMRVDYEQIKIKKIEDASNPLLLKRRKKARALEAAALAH

Plasmodium falciparum [8] = assay: Antiplasmodial activity against Plasmodium falciparum after 72 hrs by luciferase reporter gene assay; assay type: functional, organism-based; conditions: 48 h, in the assay text read “48 hrs” for “72 hrs”; procedure, shortened: as §2
[9] = Inhibition of Trypanosoma cruzi GSK-3
[10] = biological target: Serine/threonine-protein kinase PAK 4 (Homo sapiens) (UniProt O96013); assay: Inhibition of PAK4 (unknown origin) at 10 uM; procedure, shortened: as §1
Serine/threonine-protein kinase PAK 4 (Homo sapiens), sequence (O96013 whole entry, looked up): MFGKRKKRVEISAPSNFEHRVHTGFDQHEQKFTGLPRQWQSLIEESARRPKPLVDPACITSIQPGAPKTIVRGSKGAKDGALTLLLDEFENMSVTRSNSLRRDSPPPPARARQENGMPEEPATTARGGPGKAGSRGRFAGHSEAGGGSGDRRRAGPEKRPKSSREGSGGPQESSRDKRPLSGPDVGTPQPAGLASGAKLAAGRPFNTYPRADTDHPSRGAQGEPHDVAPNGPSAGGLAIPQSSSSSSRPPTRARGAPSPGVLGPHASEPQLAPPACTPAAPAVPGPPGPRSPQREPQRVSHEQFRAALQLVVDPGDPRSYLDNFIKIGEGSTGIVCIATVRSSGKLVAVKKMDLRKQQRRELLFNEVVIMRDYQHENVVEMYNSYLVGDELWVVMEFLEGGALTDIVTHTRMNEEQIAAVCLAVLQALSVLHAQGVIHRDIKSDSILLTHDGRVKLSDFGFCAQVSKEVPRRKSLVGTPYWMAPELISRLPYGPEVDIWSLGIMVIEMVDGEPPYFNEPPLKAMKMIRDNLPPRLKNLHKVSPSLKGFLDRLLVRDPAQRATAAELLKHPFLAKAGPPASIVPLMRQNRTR

[11] = Inhibition of Cryptosporidium parvum recombinant His6-tagged GSK-3 expressed in Escherichia coli using GS-1 peptide as substrate after 30 mins by scintillation counting analysis in presence of gamma-33P-ATP; procedure, shortened: as §4
[12] = biological target: Serine/threonine-protein kinase Chk2 (Homo sapiens) (UniProt O96017); assay: Inhibition of CHK2 (unknown origin) at 10 uM; procedure, shortened: as §1
Serine/threonine-protein kinase Chk2 (Homo sapiens), sequence (O96017 whole entry): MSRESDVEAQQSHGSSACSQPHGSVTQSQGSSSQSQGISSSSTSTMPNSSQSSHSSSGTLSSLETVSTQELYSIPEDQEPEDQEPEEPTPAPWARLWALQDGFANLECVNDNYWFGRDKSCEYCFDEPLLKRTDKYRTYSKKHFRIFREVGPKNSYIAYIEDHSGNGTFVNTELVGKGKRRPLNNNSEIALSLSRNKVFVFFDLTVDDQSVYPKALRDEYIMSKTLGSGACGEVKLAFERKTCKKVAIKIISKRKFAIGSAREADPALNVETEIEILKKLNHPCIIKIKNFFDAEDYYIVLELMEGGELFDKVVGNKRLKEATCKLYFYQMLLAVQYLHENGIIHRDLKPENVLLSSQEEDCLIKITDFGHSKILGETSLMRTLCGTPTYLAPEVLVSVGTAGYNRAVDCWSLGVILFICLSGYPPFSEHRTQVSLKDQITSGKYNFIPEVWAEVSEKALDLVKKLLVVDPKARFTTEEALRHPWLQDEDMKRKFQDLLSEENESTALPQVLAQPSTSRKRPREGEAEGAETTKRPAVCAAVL

[13] = biological target: Mitogen-activated protein kinase 14 (Homo sapiens) (UniProt Q16539); assay: Inhibition of P38alpha MAPK (unknown origin) at 10 uM; procedure, shortened: as §1
Mitogen-activated protein kinase 14 (Homo sapiens), sequence (Q16539 whole entry): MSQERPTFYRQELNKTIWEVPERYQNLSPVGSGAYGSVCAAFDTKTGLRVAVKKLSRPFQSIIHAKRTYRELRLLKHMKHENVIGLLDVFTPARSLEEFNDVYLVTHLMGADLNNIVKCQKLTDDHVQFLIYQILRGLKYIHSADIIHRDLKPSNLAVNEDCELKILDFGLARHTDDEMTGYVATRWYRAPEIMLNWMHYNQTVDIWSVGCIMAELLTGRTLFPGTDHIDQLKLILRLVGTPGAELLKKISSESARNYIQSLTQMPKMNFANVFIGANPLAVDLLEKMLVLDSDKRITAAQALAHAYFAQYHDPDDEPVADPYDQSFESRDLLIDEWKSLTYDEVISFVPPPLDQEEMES

[14] = Inhibition of Plasmodium knowlesi recombinant His6-tagged GSK-3 expressed in Escherichia coli using GS-1 peptide as substrate after 30 mins by scintillation counting analysis in presence of gamma-33P-ATP
Procedure, shortened: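 P. knowlesi GSK3 gene in pBAD-Thio-TOPO, expressed in E. coli TOP10 (ampicillin, 37 °C, 0.02% arabinose for 4 h), Ni-NTA purified. Radiometric assay: 40 μM GS-1 peptide in buffer A pH 7.5 (MgCl2, EGTA, DTT, heparin, BSA) with 15 μM γ-33P-ATP, 30 min at 30 °C. P81 filter binding, scintillation counting. IC50 from triplicate dose-response curves.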

[15] = biological target: Insulin receptor (Homo sapiens) (UniProt P06213); assay: Inhibition of IR-HIS (unknown origin) at 10 uM; procedure, shortened: as §1
Insulin receptor (Homo sapiens), sequence (P06213 28-758 limits assumed): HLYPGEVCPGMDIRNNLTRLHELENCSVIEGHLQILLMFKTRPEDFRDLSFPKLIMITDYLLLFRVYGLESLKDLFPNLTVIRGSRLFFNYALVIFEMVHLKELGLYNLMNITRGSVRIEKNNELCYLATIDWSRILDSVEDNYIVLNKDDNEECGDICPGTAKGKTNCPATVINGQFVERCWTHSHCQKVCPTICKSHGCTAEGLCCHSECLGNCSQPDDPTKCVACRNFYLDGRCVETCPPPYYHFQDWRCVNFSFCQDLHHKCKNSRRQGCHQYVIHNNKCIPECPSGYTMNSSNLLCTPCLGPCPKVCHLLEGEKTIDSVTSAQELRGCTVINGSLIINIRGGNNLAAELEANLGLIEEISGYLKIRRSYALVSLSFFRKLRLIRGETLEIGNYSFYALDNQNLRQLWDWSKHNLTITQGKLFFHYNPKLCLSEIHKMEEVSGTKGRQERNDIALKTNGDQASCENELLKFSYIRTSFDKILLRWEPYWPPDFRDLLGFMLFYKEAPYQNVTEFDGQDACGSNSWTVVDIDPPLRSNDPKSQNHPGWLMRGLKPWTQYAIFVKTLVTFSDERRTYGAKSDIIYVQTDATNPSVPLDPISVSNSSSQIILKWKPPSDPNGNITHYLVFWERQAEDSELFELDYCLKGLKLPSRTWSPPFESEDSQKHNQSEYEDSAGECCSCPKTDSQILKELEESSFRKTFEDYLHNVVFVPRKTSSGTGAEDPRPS
Insulin receptor (Homo sapiens), sequence (P06213 763-1382 limits assumed): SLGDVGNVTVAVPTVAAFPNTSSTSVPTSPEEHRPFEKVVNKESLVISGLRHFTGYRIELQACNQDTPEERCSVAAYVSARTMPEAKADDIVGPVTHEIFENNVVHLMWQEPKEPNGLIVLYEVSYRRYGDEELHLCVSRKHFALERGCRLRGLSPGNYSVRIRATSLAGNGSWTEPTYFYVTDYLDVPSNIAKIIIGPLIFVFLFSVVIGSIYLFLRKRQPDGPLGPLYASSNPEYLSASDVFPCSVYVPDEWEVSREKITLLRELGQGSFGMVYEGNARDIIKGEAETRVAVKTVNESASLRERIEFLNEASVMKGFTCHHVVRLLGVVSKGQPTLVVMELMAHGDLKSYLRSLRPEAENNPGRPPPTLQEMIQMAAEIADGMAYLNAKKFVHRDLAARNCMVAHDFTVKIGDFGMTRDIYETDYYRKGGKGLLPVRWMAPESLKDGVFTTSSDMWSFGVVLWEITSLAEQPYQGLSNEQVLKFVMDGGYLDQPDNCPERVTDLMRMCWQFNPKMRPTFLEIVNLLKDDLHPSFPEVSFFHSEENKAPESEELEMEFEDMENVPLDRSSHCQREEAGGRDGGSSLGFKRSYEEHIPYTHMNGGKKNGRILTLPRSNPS

[16] = biological target: Glycogen synthase kinase-3 (Sus scrofa, UniProt B2LUN4+I6LNT8); assay: Inhibition of pig GSK-3alpha/beta; procedure, shortened: as §3
[17] = biological target: Tyrosine-protein kinase BTK (Homo sapiens) (UniProt Q06187); assay: Inhibition of BTK (unknown origin) at 10 uM; procedure, shortened: as §1
Tyrosine-protein kinase BTK (Homo sapiens), sequence (Q06187 whole entry): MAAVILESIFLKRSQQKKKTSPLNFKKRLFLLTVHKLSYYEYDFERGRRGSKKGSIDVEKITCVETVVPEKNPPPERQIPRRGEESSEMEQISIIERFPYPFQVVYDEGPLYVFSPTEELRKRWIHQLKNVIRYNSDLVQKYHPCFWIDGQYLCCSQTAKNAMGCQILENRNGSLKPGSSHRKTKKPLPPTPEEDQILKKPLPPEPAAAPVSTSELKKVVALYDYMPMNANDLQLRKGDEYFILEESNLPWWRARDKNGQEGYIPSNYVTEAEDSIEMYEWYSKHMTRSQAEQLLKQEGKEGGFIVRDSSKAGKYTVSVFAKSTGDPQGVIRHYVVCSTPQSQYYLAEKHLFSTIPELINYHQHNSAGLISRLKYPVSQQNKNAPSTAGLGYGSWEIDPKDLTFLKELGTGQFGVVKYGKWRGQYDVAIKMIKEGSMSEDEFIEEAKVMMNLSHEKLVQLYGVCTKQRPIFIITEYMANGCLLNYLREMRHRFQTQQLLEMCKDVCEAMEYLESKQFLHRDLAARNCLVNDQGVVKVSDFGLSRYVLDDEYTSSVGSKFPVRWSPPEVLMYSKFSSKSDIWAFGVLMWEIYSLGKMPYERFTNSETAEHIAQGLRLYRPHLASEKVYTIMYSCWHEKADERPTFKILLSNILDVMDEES

N#Cc1c(N)nc2sc(C(=O)c3cccc(Cl)c3)c(N)c2c1-c1ccccc1Cl
inhibition [1]: > 50% | inhibition at 15 µM (Plasmodium falciparum [2]): 100% | pIC50 [3]: < 5.00 | pIC50 [4]: 6.32 | inhibition [5]: > 80% | pIC50 [6]: 6.32 | inhibition [7]: > 50% | pEC50 (Plasmodium falciparum [8]): 5.26 | pIC50 [9]: < 4.00 | inhibition [10]: > 50% | pIC50 [11]: < 4.00 | inhibition [12]: > 50% | inhibition [13]: > 50% | pIC50 [14]: 5.61 | inhibition [15]: > 50% | IC50 [16]: > 10 µM | inhibition [17]: > 50%
